From publication PMC3253528 (Journal of the American Chemical Society, 2011)
Where “and” joins values, the source holds several entries; their conditions need not be identical. Equal values may be shown once.

Tests used:
[1] = dynamic light scattering; assay type: physicochemical; settings: DLS conc. 50 μM
[2] = biological target: T1, procaspase-3 (Homo sapiens, UniProt P42574); test: procaspase-3 self-activation assay; assay type: biochemical
T1 sequence (P42574 1-277): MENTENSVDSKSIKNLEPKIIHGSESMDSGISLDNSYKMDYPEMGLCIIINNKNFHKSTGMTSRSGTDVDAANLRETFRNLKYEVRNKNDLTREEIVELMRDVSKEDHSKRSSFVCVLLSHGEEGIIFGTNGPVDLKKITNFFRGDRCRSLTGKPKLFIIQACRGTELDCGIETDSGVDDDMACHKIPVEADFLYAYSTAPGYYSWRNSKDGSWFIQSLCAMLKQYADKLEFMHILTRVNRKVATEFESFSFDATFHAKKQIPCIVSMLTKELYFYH
In short: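 Known promiscuous enzyme-inhibiting aggregators (panel of six) were each tested for ability to activate wild-type procaspase-3. The self-activation assay is run at 37°C.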

[3] = biological target: T2, caspase-3 (Homo sapiens, UniProt P42574); test: inhibition of mature caspase-3 by known aggregators; assay type: biochemical
T2 sequence (P42574 29-175 limits assumed): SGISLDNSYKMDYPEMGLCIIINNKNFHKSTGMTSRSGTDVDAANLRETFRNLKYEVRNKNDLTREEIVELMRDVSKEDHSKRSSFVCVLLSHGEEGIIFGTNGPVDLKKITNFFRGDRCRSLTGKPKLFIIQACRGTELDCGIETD
T2 sequence (P42574 176-277 limits assumed): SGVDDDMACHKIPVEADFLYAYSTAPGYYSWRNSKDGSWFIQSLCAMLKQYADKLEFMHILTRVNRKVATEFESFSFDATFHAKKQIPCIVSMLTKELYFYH

Structure (SMILES)	DLS Intensity ([1]; 25°C)	Radius ([1]; 25°C)	DLS Intensity ([1]; 37°C) [kcps]	Radius ([1]; 37°C) [nm]	activation of procaspase-3 by known aggregators [2]	inhibition of mature caspase-3 [3]
O=C1OC(c2cc(I)c(O)c(I)c2)(c2cc(I)c(O)c(I)c2)c2ccccc21 [TIPT, 3′,3″,5′,5″-tetraiodophenolpthalein]	3903.5 kcps and 3903.5 ± 1423.0 kcps	71.1 nm and 71.1 ± 8.6 nm	3933.2 ± 1369.0	76.7 ± 7.8		
Nc1c(/N=N/c2ccc(-c3ccc(/N=N/c4cc(S(=O)(=O)O)c5ccccc5c4N)cc3)cc2)cc(S(=O)(=O)O)c2ccccc12 [Congo red]					no activation	inhibited
